SMILES strings stand for the structures. In brackets after ≈: the same amount, converted by molar mass. Activity calls are given as the source filed them. The rule behind the calls is not given here.

One experiment has as its system Escherichia coli. As to the kind of experiment: Antibacterial activity against Escherichia coli ATCC 9637 after 24 hrs. The experiment is classed as functional, organism-based. In short, it runs like this: (§1)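 Broth microdilution MIC per NCCLS protocol in Mueller Hinton broth. Strains grown on nutrient agar at 37 °C for 24 h, then suspended in normal saline with 0.05% Tween 20. Inoculum was a McFarland-matched suspension diluted into medium. Compounds were dissolved in DMSO at 1 mg/mL stock and serially twofold diluted, top concentration 50 µg/mL. Plates incubated 35 °C, moist dark chamber, 24 h. MIC read spectrophotometrically.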

A further experiment has as its system Pseudomonas aeruginosa. Briefly: Antibacterial activity against Pseudomonas aeruginosa ATCC BAA427 after 24 hrs. The format is functional, organism-based. An outline of the steps: as §1
Experiment [1] concerns Staphylococcus aureus. Briefly: Antibacterial activity against floxacin and methicillin-resistant Staphylococcus aureus ATCC 25923 after 24 hrs. The following applies: ATCC 25923, 24 h. The experiment is classed as functional.
In experiment [2] the test system is Staphylococcus aureus. As to the kind of experiment: Antibacterial activity against methicillin-resistant Staphylococcus aureus ATCC 70069 after 24 hrs. The experiment is classed as functional. The following applies: ATCC 70069, 24 h.
The subject of experiment [3] is Staphylococcus aureus. As to the kind of experiment: Antibacterial activity against […] Staphylococcus aureus ATCC 29213 after 24 hrs. The experiment is classed as functional. Particulars: ATCC 29213, 24 h.
The subject of a further experiment is Bacillus cereus. As to the kind of experiment: Antibacterial activity against Bacillus cereus MTCC 430 after 24 hrs. The experiment is classed as functional. The following applies: MTCC 430, 24 h. In short, it runs like this: as §1
For the next experiment, the system named is Enterococcus faecalis. Briefly: Antibacterial activity against Enterococcus faecalis MTCC 439 after 24 hrs. The experiment is classed as functional. The following applies: MTCC 439, 24 h. In short, it runs like this: as §1
The subject of a further experiment is Klebsiella pneumoniae. As to the kind of experiment: Antibacterial activity against Klebsiella pneumoniae ATCC 27736 after 24 hrs. Particulars: ATCC 27736, 24 h. The format is functional. An outline of the steps: as §1
A further experiment has as its system Streptococcus pyogenes. As to the kind of experiment: Antibacterial activity against Streptococcus pyogenes after 24 hrs. The format is functional. In short, it runs like this: as §1

Usually MIC stands for the lowest concentration that inhibits growth of the organism. The low end stands for a more susceptible organism, the high end for a less susceptible organism. Regarding `CC(=O)NC[C@H]1CN(c2ccc(N3CCN(C(=O)C4CC(c5cccs5)=NO4)CC3)c(F)c2)C(=O)O1` (mixture of isomers), the result in the experiment with Escherichia coli and with Pseudomonas aeruginosa was inactive. In addition, the MIC turned out to be 6.06 µM with Staphylococcus aureus [1]; 24.3 µM in the experiment on Staphylococcus aureus [2]; 24.3 µM in the experiment on Staphylococcus aureus [3]; 6.06 µM with Bacillus cereus; 24.3 µM with Enterococcus faecalis; 6.06 µM against Klebsiella pneumoniae. Also, the MIC against Streptococcus pyogenes was determined as 12.1 µM.

Regarding `CC(=O)NC[C@H]1CN(c2ccc(N3CCN(C(=O)C4CC(c5cccc([N+](=O)[O-])c5)=NO4)CC3)c(F)c2)C(=O)O1` (mixture of isomers), the outcome with Escherichia coli and with Pseudomonas aeruginosa was inactive. The MIC with Staphylococcus aureus [1] stood at 0.343 µM; in the experiment on Staphylococcus aureus [2], 0.704 µM; against Staphylococcus aureus [3] it was 0.704 µM; in the experiment on Bacillus cereus, 0.162 µM; with Enterococcus faecalis, 0.0866 µM; with Klebsiella pneumoniae it was 0.704 µM. This molecule had an MIC in the experiment on Streptococcus pyogenes of 0.704 µM.

Consider `CC(=O)NC[C@H]1CN(c2ccc(N3CCN(C(=O)C4CC(c5ccc(Cl)cc5)=NO4)CC3)c(F)c2)C(=O)O1` (mixture of isomers), for which the outcome with Escherichia coli and with Pseudomonas aeruginosa was inactive. Besides, the MIC was 0.166 µM against Staphylococcus aureus [1]; 0.35 µM in the experiment on Staphylococcus aureus [2]; 2.87 µM in the experiment with Staphylococcus aureus [3]; 0.35 µM in the experiment with Bacillus cereus; 0.35 µM with Enterococcus faecalis; 0.166 µM against Klebsiella pneumoniae. This molecule displayed an MIC in the experiment on Streptococcus pyogenes of 0.349 µM.

For the molecule `CC(=O)NC[C@H]1CN(c2ccc(N3CCN(C(=O)C4CC(c5ccc(F)c(F)c5)=NO4)CC3)c(F)c2)C(=O)O1` (mixture of isomers), the outcome in the experiment with Escherichia coli and with Pseudomonas aeruginosa was inactive. For the same molecule, the MIC in the experiment with Staphylococcus aureus [1] was determined as 0.349 µM; against Staphylococcus aureus [2] it was 0.349 µM; with Staphylococcus aureus [3], 0.716 µM; in the experiment on Bacillus cereus, 0.349 µM; against Enterococcus faecalis, 0.349 µM; against Klebsiella pneumoniae it was 0.716 µM. This molecule also yielded an MIC against Streptococcus pyogenes of 0.349 µM.

For the molecule `CC(=O)NC[C@H]1CN(c2ccc(N3CCN(C(=O)C4CC(c5ccc(F)cc5)=NO4)CC3)c(F)c2)C(=O)O1` (mixture of isomers), the result with Escherichia coli and in the experiment on Pseudomonas aeruginosa was inactive. The MIC was 0.74 µM in the experiment with Staphylococcus aureus [1]; 0.74 µM against Staphylococcus aureus [2]; 0.74 µM against Staphylococcus aureus [3]; 0.74 µM in the experiment with Bacillus cereus; 0.74 µM with Enterococcus faecalis; 1.48 µM against Klebsiella pneumoniae. Moreover, in the experiment on Streptococcus pyogenes, the lowest concentration to inhibit growth (MIC) was 0.74 µM.

With `CC(=O)NC[C@H]1CN(c2ccc(N3CCN(C(=O)C4CC(c5ccccc5)=NO4)CC3)c(F)c2)C(=O)O1` (mixture of isomers), the result in the experiment on Escherichia coli and in the experiment with Pseudomonas aeruginosa was inactive. Also, the MIC with Staphylococcus aureus [1], in the experiment with Staphylococcus aureus [2], in the experiment with Staphylococcus aureus [3], with Bacillus cereus, in the experiment with Enterococcus faecalis and against Klebsiella pneumoniae was 24.6 µM throughout. Further, in the experiment with Streptococcus pyogenes, the lowest concentration to inhibit growth (MIC) was 24.6 µM.

With `CC(=O)NC[C@H]1CN(c2ccc(N3CCN(C(=O)C4CC(c5ccccn5)=NO4)CC3)c(F)c2)C(=O)O1` (mixture of isomers), the result in the experiment on Escherichia coli and with Pseudomonas aeruginosa was inactive. The MIC with Staphylococcus aureus [1] is 0.765 µM; with Staphylococcus aureus [2] it was 1.53 µM; in the experiment with Staphylococcus aureus [3], 1.53 µM; against Bacillus cereus, 0.765 µM; with Enterococcus faecalis, 0.372 µM; in the experiment with Klebsiella pneumoniae it was 0.765 µM. In addition, the MIC with Streptococcus pyogenes was 0.372 µM.

Turning to `CC(=O)NC[C@H]1CN(c2ccc(N3CCN(C(=O)C4CC(c5ccc(C)cc5)=NO4)CC3)c(F)c2)C(=O)O1` (mixture of isomers), the outcome in the experiment on Escherichia coli and in the experiment on Pseudomonas aeruginosa was inactive. Also, the MIC against Staphylococcus aureus [1] was 0.363 µM; against Staphylococcus aureus [2], 1.49 µM; against Staphylococcus aureus [3], 2.98 µM; in the experiment on Bacillus cereus, 0.363 µM; with Enterococcus faecalis, 0.746 µM; in the experiment with Klebsiella pneumoniae it was 0.363 µM. In the experiment on Streptococcus pyogenes, this molecule displayed an MIC of 0.746 µM.

`CC(=O)NC[C@H]1CN(c2ccc(N3CCOCC3)c(F)c2)C(=O)O1` [LINEZOLID]: the MIC in the experiment on Staphylococcus aureus [1] was 4.63 µM (≈ 1.56 µg/mL); against Staphylococcus aureus [2], 4.63 µM (≈ 1.56 µg/mL); with Staphylococcus aureus [3], 9.26 µM (≈ 3.12 µg/mL); in the experiment with Bacillus cereus, 2.31 µM (≈ 0.781 µg/mL); with Enterococcus faecalis, 9.26 µM (≈ 3.12 µg/mL); with Klebsiella pneumoniae, 4.63 µM (≈ 1.56 µg/mL). In the experiment with Streptococcus pyogenes, this molecule showed an MIC of 4.63 µM (≈ 1.56 µg/mL).

As for `CC(=O)NC[C@H]1CN(c2ccc(N3CCN(C(=O)C4CC(c5cccc(C(F)(F)F)c5)=NO4)CC3)c(F)c2)C(=O)O1` (mixture of isomers), the result in the experiment on Escherichia coli and in the experiment with Pseudomonas aeruginosa was inactive. Besides, the MIC against Staphylococcus aureus [1] came out at 1.35 µM; in the experiment with Staphylococcus aureus [2], 1.35 µM; in the experiment with Staphylococcus aureus [3], 2.7 µM; against Bacillus cereus it was 1.35 µM; against Enterococcus faecalis, 1.35 µM; against Klebsiella pneumoniae, 2.7 µM. It took 1.35 µM to inhibit growth in the experiment with Streptococcus pyogenes (MIC).

As for `COc1ccc(C2=NOC(C(=O)N3CCN(c4ccc(N5C[C@H](CNC(C)=O)OC5=O)cc4F)CC3)C2)cc1O` (mixture of isomers), the result in the experiment on Escherichia coli and in the experiment on Pseudomonas aeruginosa was inactive. The minimum inhibitory concentration (MIC) with Staphylococcus aureus [1] was determined as 0.342 µM; against Staphylococcus aureus [2] it was 0.703 µM; in the experiment with Staphylococcus aureus [3], 0.703 µM; in the experiment on Bacillus cereus it was 0.342 µM; with Enterococcus faecalis, 0.342 µM; in the experiment with Klebsiella pneumoniae, 0.342 µM. In the experiment on Streptococcus pyogenes, this molecule showed an MIC of 0.703 µM.

For the molecule `CC(=O)NC[C@H]1CN(c2ccc(N3CCN(C(=O)C4CC(c5ccc(C(F)(F)F)cc5)=NO4)CC3)c(F)c2)C(=O)O1` (mixture of isomers), the result in the experiment on Escherichia coli and in the experiment with Pseudomonas aeruginosa was inactive. Further, the MIC against Staphylococcus aureus [1] came out at 0.676 µM; against Staphylococcus aureus [2], 0.676 µM; in the experiment with Staphylococcus aureus [3], 2.7 µM; in the experiment with Bacillus cereus, 0.676 µM; against Enterococcus faecalis, 0.329 µM; with Klebsiella pneumoniae, 0.676 µM. The MIC in the experiment on Streptococcus pyogenes is 0.676 µM.

For `CC(=O)NC[C@H]1CN(c2ccc(N3CCN(C(=O)C4CC(c5ccsc5)=NO4)CC3)c(F)c2)C(=O)O1` (mixture of isomers), the result with Escherichia coli and in the experiment with Pseudomonas aeruginosa was inactive. The MIC in the experiment on Staphylococcus aureus [1] was determined as 12.1 µM; against Staphylococcus aureus [2], 6.06 µM; against Staphylococcus aureus [3], 24.3 µM; in the experiment on Bacillus cereus, 12.1 µM; with Enterococcus faecalis it was 12.1 µM; against Klebsiella pneumoniae, 6.06 µM. The MIC against Streptococcus pyogenes was determined as 12.1 µM.

Take `CC(=O)NC[C@H]1CN(c2ccc(N3CCN(C(=O)C4CC(c5ccc6c(c5)OCO6)=NO4)CC3)c(F)c2)C(=O)O1` (mixture of isomers): the result with Escherichia coli and in the experiment on Pseudomonas aeruginosa was inactive. The MIC stood at 0.163 µM against Staphylococcus aureus [1]; 0.344 µM against Staphylococcus aureus [2]; 2.82 µM against Staphylococcus aureus [3]; 0.344 µM against Bacillus cereus; 0.344 µM in the experiment with Enterococcus faecalis; 0.163 µM against Klebsiella pneumoniae. The molecule further had an MIC against Streptococcus pyogenes of 0.344 µM.

Regarding `CN[C@H](CC(C)C)C(=O)N[C@H]1C(=O)N[C@@H](CC(N)=O)C(=O)N[C@H]2C(=O)N[C@H]3C(=O)N[C@H](C(=O)N[C@H](C(=O)O)c4cc(O)cc(O)c4-c4cc3ccc4O)[C@H](O)c3ccc(c(Cl)c3)Oc3cc2cc(c3O[C@@H]2O[C@H](CO)[C@@H](O)[C@H](O)[C@H]2O[C@H]2C[C@](C)(N)[C@H](O)[C@H](C)O2)Oc2ccc(cc2Cl)[C@H]1O` [VANCOMYCIN], the MIC in the experiment with Staphylococcus aureus [1] was found to be 0.262 µM (≈ 0.38 µg/mL); against Staphylococcus aureus [2], 4.21 µM (≈ 6.1 µg/mL); in the experiment with Staphylococcus aureus [3] it was 1.05 µM (≈ 1.52 µg/mL); against Bacillus cereus, 0.128 µM (≈ 0.185 µg/mL); in the experiment on Enterococcus faecalis, 0.525 µM (≈ 0.761 µg/mL); in the experiment on Klebsiella pneumoniae, 0.262 µM (≈ 0.38 µg/mL). This molecule also yielded an MIC in the experiment on Streptococcus pyogenes of 0.262 µM (≈ 0.38 µg/mL).

For the molecule `CC(=O)NC[C@H]1CN(c2ccc(N3CCN(C(=O)C4CC(c5ccc(Cl)c(Cl)c5)=NO4)CC3)c(F)c2)C(=O)O1` (mixture of isomers), the result with Escherichia coli and in the experiment with Pseudomonas aeruginosa was inactive. Also, the MIC with Staphylococcus aureus [1] was determined as 0.329 µM; with Staphylococcus aureus [2], 0.329 µM; in the experiment with Staphylococcus aureus [3] it was 2.7 µM; with Bacillus cereus, 0.156 µM; against Enterococcus faecalis, 0.329 µM; in the experiment on Klebsiella pneumoniae it was 0.329 µM. Moreover, the lowest concentration to inhibit growth against Streptococcus pyogenes (MIC) was 0.329 µM.

With `CC(=O)NC[C@H]1CN(c2ccc(N3CCN(C(=O)C4CC(c5ccco5)=NO4)CC3)c(F)c2)C(=O)O1` (mixture of isomers), the outcome with Escherichia coli and in the experiment on Pseudomonas aeruginosa was inactive. For the same molecule, the MIC in the experiment with Staphylococcus aureus [1] worked out at 0.781 µM; against Staphylococcus aureus [2] it was 1.56 µM; in the experiment on Staphylococcus aureus [3] it was 6.25 µM; with Bacillus cereus, 1.56 µM; against Enterococcus faecalis, 0.781 µM; in the experiment on Klebsiella pneumoniae it was 1.56 µM. The MIC with Streptococcus pyogenes was found to be 0.781 µM.

For the origin of these results see ChEMBL document CHEMBL1157001, “Synthesis and antibacterial evaluation of isoxazolinyl oxazolidinones: Search for potent antibacterial” (2009).
